The results in this text go back to ChEMBL document CHEMBL2069182, “Discovery and optimization of a novel series of GPR142 agonists for the treatment of type 2 diabetes mellitus” (Bioorg Med Chem Lett, 2012).

Molecules are shown by their SMILES. Some results are limits rather than exact numbers.

Data set [1] in a line: Volume of distribution at steady state in rat at 0.5 mg/kg, iv. Details: dose 0.5 mg/kg, route intravenous. Format: ADME, organism-based. To be noted: in vivo, read-out: Vdss. Put shortly: (§1)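 Rats dosed iv at 0.5 mg/kg; clearance, steady-state volume of distribution and mean residence time derived.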
Another data set concerns the target Cytochrome P450 3A4 (Homo sapiens, UniProt P08684). Put plainly: Inhibition of CYP3A4. Format: ADME.
In the next data set the target is Cytochrome P450 2D6 (Homo sapiens, UniProt P10635). Put plainly: Inhibition of CYP2D6. Format: ADME.
Cytochrome P450 2D6, sequence (P10635 whole entry): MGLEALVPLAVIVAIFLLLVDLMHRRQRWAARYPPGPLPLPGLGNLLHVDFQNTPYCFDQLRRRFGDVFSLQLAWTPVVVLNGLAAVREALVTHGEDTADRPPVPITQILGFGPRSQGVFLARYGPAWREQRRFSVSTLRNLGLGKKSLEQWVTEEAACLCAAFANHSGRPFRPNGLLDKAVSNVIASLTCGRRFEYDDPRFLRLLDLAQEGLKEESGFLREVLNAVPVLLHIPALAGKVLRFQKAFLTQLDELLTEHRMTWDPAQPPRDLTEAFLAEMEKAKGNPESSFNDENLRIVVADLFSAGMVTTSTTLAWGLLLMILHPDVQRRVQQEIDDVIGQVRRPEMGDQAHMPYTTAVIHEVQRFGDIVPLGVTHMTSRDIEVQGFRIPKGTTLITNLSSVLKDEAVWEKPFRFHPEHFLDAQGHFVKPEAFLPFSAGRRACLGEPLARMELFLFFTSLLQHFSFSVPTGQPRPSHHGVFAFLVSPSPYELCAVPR
For data set [2], the target named is T1, Probable G-protein coupled receptor 142 (Homo sapiens, UniProt Q7Z601).
T1 sequence (Q7Z601 whole entry): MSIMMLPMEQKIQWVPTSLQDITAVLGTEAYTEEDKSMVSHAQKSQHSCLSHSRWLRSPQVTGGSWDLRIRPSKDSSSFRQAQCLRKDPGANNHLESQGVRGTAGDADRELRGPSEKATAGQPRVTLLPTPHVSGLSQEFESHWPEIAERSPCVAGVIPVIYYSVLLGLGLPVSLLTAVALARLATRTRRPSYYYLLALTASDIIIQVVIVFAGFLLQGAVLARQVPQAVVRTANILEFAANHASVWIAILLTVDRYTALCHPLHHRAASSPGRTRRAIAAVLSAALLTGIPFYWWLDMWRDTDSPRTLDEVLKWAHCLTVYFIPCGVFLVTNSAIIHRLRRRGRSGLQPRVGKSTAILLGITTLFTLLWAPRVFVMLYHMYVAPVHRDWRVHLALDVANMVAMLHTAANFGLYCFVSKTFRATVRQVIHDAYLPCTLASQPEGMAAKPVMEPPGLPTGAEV
Put plainly: Agonist activity at human GPR142 expressed in HEK293 cells assessed as inositol phosphate accumulation using [3H]-inositol after 1 hr by scintillation counting. Format: functional, cell-based. Put shortly:
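HEK293 cells plated at 25,000/well, next day (80–90% confluent) transfected with 100 ng receptor plasmid per well by Lipofectamine; after 6 h switched to inositol-free DMEM/10% dialyzed FCS with 1 µCi/mL [3H]-inositol overnight. Washed in HBSS, then compound dilutions (DMSO) in HBSS/0.01% BSA plus 10 mM LiCl, 37 °C, 1 h. Lysed in ice-cold 20 mM formic acid, 4 °C 5 h, then yttrium silicate SPA beads, scintillation counting. Emax as % of maximal response to 10 mM tryptophan.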

The nature of data set [3]: Oral bioavailability in rat at 2 mg/kg. Format: ADME, organism-based. To be noted: in vivo. Put shortly:
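Rats given 2.0 mg/kg po; bioavailability (%F) determined against iv dosing at 0.5 mg/kg.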

A short description of data set [4]: Mean residence time in rat at 0.5 mg/kg, iv. Format: ADME, organism-based. Details: dose 0.5 mg/kg, route intravenous. The settings on record: in vivo. The method in brief:
as §1

Data set [5] concerns the target T1, Probable G-protein coupled receptor 142. Put plainly: Agonist activity at human GPR142 expressed in HEK293 cells assessed as inositol phosphate accumulation using [3H]-inositol after 1 hr by scintillation counting in presence of human serum. Format: functional, cell-based. The method in brief: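 Same transfected HEK293 [3H]-inositol IP accumulation protocol as buffer assay, but compound incubation (10 mM LiCl, 37 °C, 1 h) run in 100% human serum instead of HBSS/0.01% BSA. Formic acid lysis, SPA bead scintillation read-out. Emax expressed as % of maximal 10 mM tryptophan response.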

Data set [6] in a line: Half life in rat hepatocytes. Format: ADME, cell-based, Liver, Hepatocyte.
Another data set deals with Rattus norvegicus. The data set can be described thus: Clearance in rat at 0.5 mg/kg, iv. Format: ADME, organism-based. Set-up: dose 0.5 mg/kg, route intravenous. The settings on record: in vivo. Put shortly: as §1
A further data set has as its target Cytochrome P450 2C9 (Homo sapiens, UniProt P11712). The data set can be described thus: Inhibition of CYP2C9. Format: ADME.
The test system of a further data set is Hepatocyte. The data set can be described thus: Clearance in rat hepatocytes assessed per 10^-6 cells. Format: ADME, cell-based.
Data set [7] is described as follows: Metabolic stability in rat liver microsomes assessed as compound remaining after 30 mins. Format: ADME, Microsome. The settings on record: read-out: Stability. The method in brief: (§2)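 Human or rat liver microsomes incubated with compound for 30 min; percent parent remaining quantified by LC/MS in a high-throughput format.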
Another data set concerns the target CYP2D6 (Homo sapiens, UniProt P10635). The data set can be described thus: Inhibition of CYP2D6 at 3 uM. Format: ADME.
Data set [8] is described as follows: Metabolic stability in human liver microsomes assessed as compound remaining after 30 mins. Format: ADME, Microsome. To be noted: read-out: Stability. Put shortly: as §2
For data set [9], the target named is T2, Probable G-protein coupled receptor 142 (Homo sapiens) (UniProt Q7Z601).
T2 sequence (whole entry): T1 sequence (Q7Z601 whole entry)
Put plainly: Agonist activity at human GPR142 expressed in HEK293 cells assessed as inositol phosphate accumulation using [3H]-inositol after 1 hr by scintillation counting in presence of human serum relative to tryptophan. Format: functional, cell-based. Put shortly:
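Transiently transfected HEK293 cells were labelled overnight with 1 µCi/mL tritiated inositol, then given graded compound in 100% human serum (in place of HBSS/0.01% BSA) with 10 mM LiCl for 1 h at 37 °C. Lysis was in ice-cold 20 mM formic acid, with SPA-bead scintillation read-out. EC50 given; Emax as % of maximal tryptophan response.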

The target of data set [10] is T2, Probable G-protein coupled receptor 142 (Homo sapiens). Put plainly: Agonist activity at human GPR142 expressed in HEK293 cells assessed as inositol phosphate accumulation using [3H]-inositol after 1 hr by scintillation counting relative to tryptophan. Format: functional, cell-based. The method in brief: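 HEK293 cells on poly-D-lysine were transfected next day with 100 ng receptor plasmid/well, then labelled overnight with 1 µCi/mL [3H]-inositol in inositol-free DMEM/10% dialyzed FCS. Cells got graded compound in HBSS/0.01% BSA with 10 mM LiCl for 1 h at 37 °C. They were lysed in ice-cold 20 mM formic acid and counted with yttrium silicate SPA beads. EC50 given; Emax as % of maximal tryptophan response at 10 mM.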

The next data set concerns the target CYP3A4 (Homo sapiens, UniProt P08684). The data set can be described thus: Inhibition of CYP3A4 at 3 uM. Format: ADME.

Cytochrome P450 3A4, sequence (P08684 whole entry): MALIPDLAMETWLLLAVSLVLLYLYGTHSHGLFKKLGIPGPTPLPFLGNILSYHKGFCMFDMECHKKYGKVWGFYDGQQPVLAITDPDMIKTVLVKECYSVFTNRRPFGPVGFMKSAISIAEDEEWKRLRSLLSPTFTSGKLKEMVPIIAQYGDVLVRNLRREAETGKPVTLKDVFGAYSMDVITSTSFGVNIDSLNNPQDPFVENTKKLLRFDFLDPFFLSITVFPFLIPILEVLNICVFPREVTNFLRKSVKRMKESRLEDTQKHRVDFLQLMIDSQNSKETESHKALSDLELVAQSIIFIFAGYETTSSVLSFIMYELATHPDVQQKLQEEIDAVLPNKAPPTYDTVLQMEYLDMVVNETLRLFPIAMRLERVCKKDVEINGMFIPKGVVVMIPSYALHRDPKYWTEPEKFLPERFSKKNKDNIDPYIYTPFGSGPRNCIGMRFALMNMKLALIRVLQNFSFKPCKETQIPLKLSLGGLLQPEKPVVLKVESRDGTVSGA
Cytochrome P450 2C9, sequence (P11712 whole entry): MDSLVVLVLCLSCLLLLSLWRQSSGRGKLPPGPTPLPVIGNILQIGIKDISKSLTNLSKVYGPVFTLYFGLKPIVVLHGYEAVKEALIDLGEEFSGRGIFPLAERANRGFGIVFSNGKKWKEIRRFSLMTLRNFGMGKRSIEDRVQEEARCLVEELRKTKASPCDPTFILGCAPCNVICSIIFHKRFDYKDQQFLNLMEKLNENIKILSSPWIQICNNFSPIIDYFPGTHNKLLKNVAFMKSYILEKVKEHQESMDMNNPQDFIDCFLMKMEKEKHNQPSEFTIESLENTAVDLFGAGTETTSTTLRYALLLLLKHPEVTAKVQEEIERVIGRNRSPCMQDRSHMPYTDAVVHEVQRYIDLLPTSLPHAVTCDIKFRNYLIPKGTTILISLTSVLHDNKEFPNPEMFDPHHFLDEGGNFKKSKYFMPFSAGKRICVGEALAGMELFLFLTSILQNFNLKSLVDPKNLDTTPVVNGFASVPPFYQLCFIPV
CYP3A4, sequence (P08684 whole entry): as the sequence (P08684 whole entry) above
CYP2D6, sequence (P10635 whole entry): as the sequence (P10635 whole entry) above

On to `O=C(O)c1cc(NC(=O)[C@H](Cc2ccccc2)NCc2cscn2)cc(-c2ccncc2)c1`, for which the Vd in data set [1] is 0.5 L/kg. The IC50 on Cytochrome P450 3A4, against Cytochrome P450 2D6 and at Cytochrome P450 2C9 was > 30000 nM each time. Moreover, the results for the EC50 in [2] and in data set [5] were 110 nM and 480 nM, respectively. Besides, the bioavailability in data set [3] turned out to be 0%. In data set [4], the MRT amounted to 12 min. Besides, in [6], the half-life is 39 min. Besides, in the data set on Rattus norvegicus, the clearance turned out to be 48.3 mL/min/kg. In the data set on Hepatocyte, this molecule had a CLH of 18 µL/min. Also, the remaining at 0.5 h in [7] came to 74%.
As to `Cc1cc(-c2c[nH]c(=O)c(NC(=O)[C@H](Cc3ccccc3)NCc3cscn3)c2)ccn1`, the Vd in data set [1] turned out to be 0.75 L/kg. In addition, the inhibition at 3 µM against CYP2D6 was determined as 20%; on CYP3A4, 22%. For the same molecule, the IC50 against Cytochrome P450 3A4 and against Cytochrome P450 2D6 was > 30000 nM each time. In addition, the remaining at 0.5 h in [8] was found to be 10%; in data set [7] it was 11%. The EC50 in [2] worked out at 67 nM; in [5], 290 nM. The same molecule gave a bioavailability in data set [3] of 19%. Further, the results for the Emax in data set [9] and in [10] were 97% and 90%, respectively. In data set [4], this molecule yielded an MRT of 18 min. In the data set on Rattus norvegicus, this molecule showed a clearance of 43.3 mL/min/kg.
